# Ba/F3 V617F tox: lowers viability of Ba/F3 cells expressing EpoR and JAK2V617F; ATP luminescence; inhibition, % at 5.6 µM; 220,000 compounds, 1.1% hits;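 active means inhibition above the campaign mean plus 3 SD over all tested compounds, cut at about 24% in these data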;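 further: cytokine-independent growth of Ba/F3 cells driven by EpoR plus mutant JAK2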
# APP transl inh: APP translation inhibition; SH-SY5Y APP 5'UTR-luciferase reporter, luminescence; inhibition, % at 2 µM; 190,000 compounds, 0.82% hits; AID 1285;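 active means inhibition above a set limit, derived from the sample mean plus 3 SD, cut at about 45% in these data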
# MT stabilize HCS: stabilizes microtubules in HeLa cells. % tubulin-high responders, % at 10 µM. HeLa tubulin immunostaining HCS, 24 h; share of cells brighter than vehicle mean+2SD. AID 2205. 200,000 compounds, 0.83% hits;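 active means plate Z-score above 3 for both tubulin-high and condensed-nucleus cell shares, with cell loss under 80%, at 10 µM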;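 further: anti alpha tubulin signal scored within the nucleus-defined area of each cell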
# BaF3 parental: counter-screen for JAK2V617F inhibitors: parental Ba/F3 viability inhibitors | CellTiter-Glo ATP luminescence | inhibition, % at 5.6 µM | 220,000 compounds, 1.1% hits | AID 1486;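 active means inhibition above a per-campaign cutoff, the mean inhibition of all tested compounds plus 3 SD, cut at about 27% in these data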
# bCat nuc transl: modulators of beta-catenin nuclear translocation | HeLa beta-catenin nuclear translocation, immunofluorescence imaging | nuclear translocation activity, % at 5 µM | 190,000 compounds, 0.3% hits;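 active means nuclear translocation activity above 50% at 5 µM, with a well cell count of 50 or more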;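 further: per-cell ratio of nuclear to cytoplasmic median beta-catenin stain intensity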
#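 assay system = human HeLa cells, endogenous beta-catenin | times = compound treatment 24 h, 37°C, 5% CO2 | detection = Anti-beta-catenin immunofluorescence on PFA-fixed, Triton-permeabilized cells, DAPI nuclei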
# IEC-6 tox: IEC-6 cytotoxicity, counter-screen for KLF5 inhibitors. inhibition, % at 5 µM. luminescence viability. 290,000 compounds, 0.78% hits; in the data active means inhibition above about 22%
# Numbers stand for hits; 0 = inactive; - = no result given. Shown are actives, neighbours in structure and some others; about 2.2% of the full set was active somewhere.
SMILES,Ba/F3 V617F tox,APP transl inh,MT stabilize HCS,BaF3 parental,bCat nuc transl,IEC-6 tox
CC(C)n1nnc(-c2ccc(OCc3ccccc3F)cc2)n1,-,-,-,-,-,0
Cc1ccc(S(=O)(=O)N(CC(=O)N=Nc2c(O)[nH]c3ccccc23)c2cccc(C)c2)cc1,0,0,19.5,0,63.6,0
CCCOC(=O)C(C)n1cnc2sc(C)c(C)c2c1=O (centres undefined),0,0,0,46,-,0
COc1cc(C2C(C#N)=C(N)Oc3cc(O)ccc32)cc(OC)c1OC (centres undefined),0,94,21,0,-,0
Cc1ccc2c(c1)C(=O)C(=O)N2CCCOc1ccccc1,0,0,0,0,0,0
COc1ccccc1NC(=O)/C=C/c1ccc2c(c1)OCO2,0,0,19,0,0,0
O=C(Nc1ccc(N2CCN(C(=O)c3cccs3)CC2)cc1)c1ccco1,-,-,-,-,-,0
Oc1ccc(Nc2nc(-c3ccccc3)nc3ccccc23)cc1,-,-,-,-,-,0
Cc1cccc(NC(=O)N2CCc3ccccc3C2)c1C,-,-,-,-,-,0
Clc1ccc(-n2ncc3c(NCc4ccco4)ncnc32)cc1,0,0,0,0,0,0
CC(C)(C)n1ncc2c(=O)n(CC(=O)NCc3ccccc3)cnc21,0,0,32,0,0,0
O=C(Nc1ccccc1N(C(=O)c1ccco1)S(=O)(=O)c1cccs1)c1ccco1,0,0,11,0,-,0
Oc1c(CN2CCOCC2)cc(COCc2ccccc2)c2cccnc12,0,92,0,0,0,0
Cc1cc(OCC(=O)NNC(=S)NCC2CCCO2)cc(C)c1Cl (centres undefined),-,-,-,-,-,0
Cc1onc(-c2ccccc2)c1C(=O)Nc1sc2c(c1C#N)CCC2,0,0,20.2,0,0,0
Cc1ccc(C(=O)Nc2cc3[nH]c(=O)oc3cc2C)cc1,-,-,-,-,-,0
O=c1c(Cl)c(Cl)cnn1Cc1ccccc1Cl,0,92,0,0,0,0
Cc1cc2oc(C(=O)NCc3ccccc3)cc(=O)c2cc1C,-,-,-,-,-,22
COC(=O)c1c(NC(=O)CN2CCN(c3ncccn3)CC2)sc(C(N)=O)c1C,-,-,-,-,-,0
O=C(NNc1c2ccccc2nc2ccccc12)c1ccc(O)cc1O,72,0,0,77,0,0
CSc1ccccc1OCc1cc(C(=O)NCCN2CCCc3ccccc32)no1,-,-,-,-,-,0
N#Cc1c(-c2ccccc2)c(-c2ccccc2)nn(CC(=O)NNC(=O)Nc2ccc(Cl)c(Cl)c2)c1=O,0,0,21,0,0,0
Clc1cccc(CN2CCN(Cc3ccco3)CC2)c1,-,-,-,-,-,0
O=C(N/N=C/c1ccc([N+](=O)[O-])o1)c1cc(-c2cccc(Br)c2)nc2ccccc12,0,0,0,0,0,0
COc1cc(-c2noc(C)c2C#Cc2nccn2C)cc(OC)c1OC,-,-,-,-,-,0
SMILES,Ba/F3 V617F tox,APP transl inh,MT stabilize HCS,BaF3 parental,bCat nuc transl,IEC-6 tox
O=C(Nc1ncc2c(n1)-c1ccccc1CC2)c1cccc(Cl)c1,0,-,44,0,-,0
CC1=NN(c2ccc(C)c(C)c2)C(=O)/C1=C\C=C\c1ccc([N+](=O)[O-])o1,0,95,0,0,0,0
O=C(CNC(=O)C1CCCCC1)NC1CCCCC1,-,-,-,-,-,0
Cn1ncc(N=Cc2ccccc2)c1C(N)=O,0,0,0,0,0,0
COc1ccc2oc(=O)c(-c3nnc(NCc4ccco4)s3)cc2c1,0,0,46,0,0,0
CCOC(=O)C1CCN(c2cc3c(cc2NC(=O)c2ccc(OC)c(OC)c2)n(C)c(=O)n3C)CC1,-,-,-,-,-,0
Cc1cc(C)c2c(c1)/C(=N/NS(=O)(=O)c1ccc(Br)cc1)CCC2,0,81.0,0,0,0,0
COc1ccc(C2C(C#N)=C(N)Oc3cc(O)ccc32)cc1C (centres undefined),-,-,-,-,-,0
CCOc1cc(C)c(Cl)cc1S(=O)(=O)n1cnc2ccccc21,0,0,0,0,-,0
CC(C)n1cc(/C=C2\NC(=O)N(c3cccc(Cl)c3)C2=O)c2ccccc21,0,0,22,0,-,0
Cc1ccc2cc(CN(CC3CCCO3)C(=S)Nc3ccccc3)c(=O)[nH]c2c1 (centres undefined),0,0,16,0,64,0
O=C1CSC(c2cccc([N+](=O)[O-])c2)N1c1c(F)cccc1F (centres undefined),0,0,10,0,0,0
O=C(c1cc(-c2cccs2)nc2ccccc12)N1CCN(c2ccccc2)CC1,0,0,19,0,0,0
O=C(N/N=C/c1ccc2c(c1)OCO2)c1ccc2c(c1)OCCO2,0,0,12,0,-,0
COc1ccc(-n2c(-c3ccc(Cl)cc3)c[nH]c2=S)cc1,-,-,-,-,-,0
CCN1C(=O)/C(=C/c2ccc(C)s2)SC1=Nc1ccc(OC)cc1,0,0,33,0,0,0
O=C1CC(Sc2nnc(-c3ccccc3O)o2)C(=O)N1c1ccccc1 (centres undefined),0,0,0,0,0,0
Cc1ccc(NC(=O)CN2CCc3ccccc3C2)cc1S(=O)(=O)N(C)C,0,0,0,0,0,0
CCN(CC(=O)NCc1ccc(F)cc1)C(=O)Cc1ccc(OC)cc1,-,-,-,-,-,0
CCOc1cc(S(=O)(=O)n2ccnc2)ccc1Br,0,0,0,0,0,0
O=C(N/N=C/c1ccc2c(c1)OCO2)c1cc(-c2ccccc2)nc2ccccc12,0,0,29,0,0,0
CC1CCCC(NC(=O)C2N(CCCN3CCCC3)C(=O)C3C(C(=O)Nc4cccc(Cl)c4)C4C=CC32O4)C1C (centres undefined),-,-,-,-,-,0
COCCn1c(C)cc(/C=C2/NC(=O)N(c3cccc(Cl)c3)C2=O)c1C,0,0,0,0,0,0
COc1ccc(C(=O)C[n+]2ccc(N(C)C)cc2)cc1,67,-,-,59,0,0
CCOC(=O)N1CCN(C(=O)c2cn(C)c3ccc(S(=O)(=O)N4CCOCC4)cc3c2=O)CC1,-,-,-,-,-,0
O=C(Cn1ncc(Cl)c(Cl)c1=O)N1CCN(Cc2ccccc2)CC1,0,90,0,0,0,0
COc1cccc(Cn2c(NCc3ccccn3)nc3c2c(=O)n(C)c(=O)n3C)c1,0,0,0,0,-,0
Cc1cc(C(=O)COC(=O)Cc2n[nH]c(=O)c3ccccc23)c(C)n1-c1ccc2c(c1)OCO2,0,0,0,0,0,0
